Blank lines part the entries; values can stand above or below the compound they belong to.
What was measured:
Hepatocyte [1] = assay: Drug uptake in sandwich-cultured human fetal hepatocytes at 1 uM after 20 mins in presence of cold media at 4 degC by liquid scintillation counting method; format: ADME, cell-based
Hepatocyte [2] = assay: Drug uptake in sandwich-cultured human fetal hepatocytes at 1 uM after 20 mins in presence of warm media at 37 degC by liquid scintillation counting method; format: ADME, cell-based
Hepatocyte [3] = assay: Drug accumulation in sandwich-cultured human adult hepatocytes assessed per mg protein under Ca2+/Mg2+ conditions; format: ADME, cell-based
Hepatocyte [4] = assay: Drug accumulation in sandwich-cultured human adult hepatocytes assessed per mg protein under Ca2+/Mg2+ free conditions; format: ADME, cell-based
Hepatocyte [5] = assay: Drug accumulation in sandwich-cultured human fetal hepatocytes assessed per mg protein under Ca2+/Mg2+ conditions; format: ADME, cell-based
Hepatocyte [6] = assay: Drug accumulation in sandwich-cultured human fetal hepatocytes assessed per mg protein under Ca2+/Mg2+ free conditions; format: ADME, cell-based
Hepatocyte [7] = assay: Drug uptake in sandwich-cultured human adult hepatocytes at 1 uM after 20 mins in presence of cold media at 4 degC by liquid scintillation counting method; format: ADME, cell-based
Method in brief: (§1)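 Sandwich-cultured hepatocytes were loaded for 20 min in standard HBSS containing 1 µM 17-OHPC and 1 µM TCA, at 37°C or at 4°C. Cells were washed ice-cold, and efflux was started with Ca2+/Mg2+-free HBSS at the matching temperature. Media and lysates were counted by liquid scintillation and normalized to protein. Triplicate treatments.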

Hepatocyte [8] = assay: Drug uptake in sandwich-cultured human adult hepatocytes at 1 uM after 20 mins in presence of warm media at 37 degC by liquid scintillation counting method; format: ADME, cell-based; method in brief: as §1
Bile salt export pump [9] = biological target: T1, Bile salt export pump (Homo sapiens, UniProt O95342); assay: Inhibition of ABCB11-mediated taurocholate efflux in sandwich-cultured human fetal hepatocytes at 0.5 to 10 uM; format: ADME, cell-based, Hepatocyte
Method in brief: (§2)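 Sandwich-cultured hepatocytes (Matrigel overlay) were given 1 µM [3H]taurocholic acid in standard HBSS at 37°C, with or without increasing 17-OHPC or cyclosporine A (40 µM, positive control). Efflux was run in standard versus Ca2+/Mg2+-free HBSS, with inhibitor present. Canalicular efflux is the buffer difference, set to 100% in controls. Uptake was from scintillation counts normalized to Bradford protein. Triplicates; fetal n = 4, adult n = 6.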

Bile salt export pump [10] = biological target: T1, Bile salt export pump; assay: Inhibition of ABCB11-mediated taurocholate total uptake in sandwich-cultured human fetal hepatocytes at >0.5 uM; format: ADME, cell-based, Hepatocyte; method in brief: as §2
Bile salt export pump [11] = biological target: T1, Bile salt export pump; assay: Inhibition of ABCB11-mediated taurocholate efflux in sandwich-cultured human adult hepatocytes at 5 to 100 uM; format: ADME, cell-based, Hepatocyte; method in brief: as §2
Bile salt export pump [12] = biological target: T1, Bile salt export pump; assay: Inhibition of ABCB11-mediated taurocholate total uptake in sandwich-cultured human adult hepatocytes at >50 uM; format: ADME, cell-based, Hepatocyte; method in brief: as §2
Hepatocyte [13] = assay: Drug excretion in sandwich-cultured human adult hepatocytes assessed as mean biliary index; format: ADME, cell-based
Method in brief: (§3)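 Sandwich-cultured hepatocytes (Matrigel overlay, 0.233 mg/ml) were rinsed twice and equilibrated 10 min at 37°C in standard or Ca2+/Mg2+-free HBSS. 1 µM [3H]taurocholate or [3H]17-OHPC in standard HBSS was then added. Accumulation was measured by scintillation counting and normalized to Bradford protein. BEI = (accumulation with Ca/Mg − accumulation without)/accumulation with Ca/Mg × 100. Reported as mean ± S.D. across cultures.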

Hepatocyte [14] = assay: Drug excretion in sandwich-cultured human fetal hepatocytes assessed as mean biliary index; format: ADME, cell-based; method in brief: as §3
[15] = Cmax in adult human plasma; format: ADME, cell-free
Hepatocyte [16] = assay: Total drug uptake in sandwich-cultured human fetal hepatocytes assessed per mg protein at 1 uM after 20 mins in presence of cyclosporine A by liquid scintillation counting method; format: ADME, cell-based
Method in brief: (§4)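 Sandwich-cultured hepatocytes received 1 µM radiolabeled test compound in HBSS at 37°C, with or without cyclosporine A, verapamil or rifampin. After an ice-cold wash, efflux was started with Ca2+/Mg2+-free HBSS for 20 min. Media and lysates were counted by liquid scintillation. Total uptake is expressed as pmol/mg protein (Bradford), mean ± S.D.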

Hepatocyte [17] = assay: Total drug uptake in sandwich-cultured human fetal hepatocytes assessed per mg protein at 1 uM after 20 mins in absence of cyclosporine A by liquid scintillation counting method; format: ADME, cell-based; method in brief: as §4
Hepatocyte [18] = assay: Total drug uptake in sandwich-cultured human adult hepatocytes assessed per mg protein at 1 uM after 20 mins in presence of cyclosporine A by liquid scintillation counting method; format: ADME, cell-based; method in brief: as §4
Hepatocyte [19] = assay: Total drug uptake in sandwich-cultured human adult hepatocytes assessed per mg protein at 1 uM after 20 mins in absence of cyclosporine A by liquid scintillation counting method; format: ADME, cell-based; method in brief: as §4
Hepatocyte [20] = assay: Total drug uptake in sandwich-cultured human fetal hepatocytes assessed per mg protein at 1 uM after 20 mins in presence of verapamil by liquid scintillation counting method; format: ADME, cell-based; method in brief: as §4
Hepatocyte [21] = assay: Total drug uptake in sandwich-cultured human fetal hepatocytes assessed per mg protein at 1 uM after 20 mins in absence of verapamil by liquid scintillation counting method; format: ADME, cell-based; method in brief: as §4
Hepatocyte [22] = assay: Total drug uptake in sandwich-cultured human adult hepatocytes assessed per mg protein at 1 uM after 20 mins in presence of verapamil by liquid scintillation counting method; format: ADME, cell-based; method in brief: as §4
Hepatocyte [23] = assay: Total drug uptake in sandwich-cultured human adult hepatocytes assessed per mg protein at 1 uM after 20 mins in absence of verapamil by liquid scintillation counting method; format: ADME, cell-based; method in brief: as §4
Hepatocyte [24] = assay: Total drug uptake in sandwich-cultured human fetal hepatocytes assessed per mg protein at 1 uM after 20 mins in presence of rifampin by liquid scintillation counting method; format: ADME, cell-based; method in brief: as §4
Hepatocyte [25] = assay: Total drug uptake in sandwich-cultured human fetal hepatocytes assessed per mg protein at 1 uM after 20 mins in absence of rifampin by liquid scintillation counting method; format: ADME, cell-based; method in brief: as §4
Hepatocyte [26] = assay: Total drug uptake in sandwich-cultured human adult hepatocytes assessed per mg protein at 1 uM after 20 mins in presence of rifampin by liquid scintillation counting method; format: ADME, cell-based; method in brief: as §4
Hepatocyte [27] = assay: Total drug uptake in sandwich-cultured human adult hepatocytes assessed per mg protein at 1 uM after 20 mins in absence of rifampin by liquid scintillation counting method; format: ADME, cell-based; method in brief: as §4

T1 sequence (O95342 whole entry): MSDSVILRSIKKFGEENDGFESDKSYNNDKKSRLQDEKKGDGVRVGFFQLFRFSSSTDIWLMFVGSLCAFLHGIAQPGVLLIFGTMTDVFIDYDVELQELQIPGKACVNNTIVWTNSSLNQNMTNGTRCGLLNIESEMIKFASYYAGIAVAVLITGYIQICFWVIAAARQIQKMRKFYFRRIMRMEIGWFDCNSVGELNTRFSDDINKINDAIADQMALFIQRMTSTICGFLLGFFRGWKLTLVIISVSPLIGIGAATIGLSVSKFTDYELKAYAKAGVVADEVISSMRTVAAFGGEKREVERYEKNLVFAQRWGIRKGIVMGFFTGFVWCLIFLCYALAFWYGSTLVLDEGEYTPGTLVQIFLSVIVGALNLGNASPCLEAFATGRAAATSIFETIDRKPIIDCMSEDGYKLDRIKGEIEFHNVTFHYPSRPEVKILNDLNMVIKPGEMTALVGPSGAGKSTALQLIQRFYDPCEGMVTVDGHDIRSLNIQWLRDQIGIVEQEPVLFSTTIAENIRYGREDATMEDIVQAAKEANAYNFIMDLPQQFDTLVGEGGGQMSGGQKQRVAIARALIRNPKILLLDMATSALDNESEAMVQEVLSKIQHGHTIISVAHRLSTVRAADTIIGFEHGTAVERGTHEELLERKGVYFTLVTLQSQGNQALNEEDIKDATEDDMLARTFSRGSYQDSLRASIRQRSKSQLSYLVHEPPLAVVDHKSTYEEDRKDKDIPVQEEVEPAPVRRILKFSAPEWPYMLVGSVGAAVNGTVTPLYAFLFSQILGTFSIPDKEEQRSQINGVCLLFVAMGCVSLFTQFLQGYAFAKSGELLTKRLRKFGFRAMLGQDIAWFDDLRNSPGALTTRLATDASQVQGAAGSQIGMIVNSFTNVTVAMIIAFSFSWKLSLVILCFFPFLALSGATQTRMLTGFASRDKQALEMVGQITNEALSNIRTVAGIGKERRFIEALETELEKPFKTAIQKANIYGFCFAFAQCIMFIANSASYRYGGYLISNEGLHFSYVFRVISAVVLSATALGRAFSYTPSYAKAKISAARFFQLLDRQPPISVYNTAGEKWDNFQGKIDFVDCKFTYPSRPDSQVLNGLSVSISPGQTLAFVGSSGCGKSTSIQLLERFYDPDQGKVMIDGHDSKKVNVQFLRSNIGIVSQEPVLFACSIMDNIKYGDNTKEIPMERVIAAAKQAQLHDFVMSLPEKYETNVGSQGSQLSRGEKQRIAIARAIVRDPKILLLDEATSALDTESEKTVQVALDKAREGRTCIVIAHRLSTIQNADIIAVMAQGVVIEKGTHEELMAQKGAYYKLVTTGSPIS

Compound: C[C@H](CCC(=O)NCCS(=O)(=O)O)[C@H]1CC[C@H]2[C@@H]3[C@H](O)C[C@@H]4C[C@H](O)CC[C@]4(C)[C@H]3C[C@H](O)[C@]12C [TAUROCHOLIC ACID]
Drug uptake (Hepatocyte [1]): Not Active
Drug uptake (Hepatocyte [2]): Active
Drug uptake (Hepatocyte [3]): 85 pmol
Drug uptake (Hepatocyte [4]): 21 pmol
Drug uptake (Hepatocyte [5]): 34 pmol
Drug uptake (Hepatocyte [6]): 23 pmol

Drug uptake (Hepatocyte [1]): Not Active
Drug uptake (Hepatocyte [2]): Active
Drug uptake (Hepatocyte [7]): Not Active
Drug uptake (Hepatocyte [8]): Active
inhibition (INH) (Bile salt export pump [9]): Active
inhibition (INH) (Bile salt export pump [10]): Active
inhibition (INH) (Bile salt export pump [11]): Active
inhibition (INH) (Bile salt export pump [12]): Active
Drug excretion (Hepatocyte [13]): 6.2%
Drug excretion (Hepatocyte [14]): 7%
Drug uptake (Hepatocyte [3]): 680 pmol
Drug uptake (Hepatocyte [4]): 628 pmol
Drug uptake (Hepatocyte [5]): 320 pmol
Drug uptake (Hepatocyte [6]): 294 pmol
Cmax [15]: 70 nM
Cmax (Cmax in human cord blood): 20 nM
Compound: CCCCCC(=O)O[C@]1(C(C)=O)CC[C@H]2[C@@H]3CCC4=CC(=O)CC[C@]4(C)[C@H]3CC[C@@]21C [HYDROXYPROGESTERONE CAPROATE]

Drug uptake (Hepatocyte [16]): 304 pmol
Drug uptake (Hepatocyte [17]): 284 pmol
Drug uptake (Hepatocyte [18]): 494 pmol
Drug uptake (Hepatocyte [19]): 476 pmol
Drug uptake (Hepatocyte [20]): 281 pmol
Drug uptake (Hepatocyte [21]): 263 pmol
Drug uptake (Hepatocyte [22]): 347 pmol
Drug uptake (Hepatocyte [23]): 341 pmol
Drug uptake (Hepatocyte [24]): 241 pmol
Drug uptake (Hepatocyte [25]): 267 pmol
Drug uptake (Hepatocyte [26]): 565 pmol
Drug uptake (Hepatocyte [27]): 611 pmol
Compound: [3H]C1C2=CC(=O)C([3H])C([3H])[C@]2(C)[C@H]2CC[C@@]3(C)[C@@H](CC[C@]3(O[14C](=O)CCCCC)C(C)=O)[C@@H]2C1[3H] (some centres undefined)
